From PubChem BioAssay
The sample as a whole holds a higher share of hits than the screen did.
KDM4C inh = inhibitors of human demethylase GASC-1 KDM4C | inhibition, % at 12.5 µM | Q9H3R0 | GST-KDM4C 2-372, H3K9me3 peptide, LANCE TR-FRET | actives 0.15% (n = 96,000) | AID 720574;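 active means mean replicate inhibition above about 25%, with at least 55% of replicates also reaching it, limit read from the data, passing the limit was not always enough; inconclusive means only one of those two conditions met; inactive means neither condition met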
Target sequence (Q9H3R0 2-372 limits assumed): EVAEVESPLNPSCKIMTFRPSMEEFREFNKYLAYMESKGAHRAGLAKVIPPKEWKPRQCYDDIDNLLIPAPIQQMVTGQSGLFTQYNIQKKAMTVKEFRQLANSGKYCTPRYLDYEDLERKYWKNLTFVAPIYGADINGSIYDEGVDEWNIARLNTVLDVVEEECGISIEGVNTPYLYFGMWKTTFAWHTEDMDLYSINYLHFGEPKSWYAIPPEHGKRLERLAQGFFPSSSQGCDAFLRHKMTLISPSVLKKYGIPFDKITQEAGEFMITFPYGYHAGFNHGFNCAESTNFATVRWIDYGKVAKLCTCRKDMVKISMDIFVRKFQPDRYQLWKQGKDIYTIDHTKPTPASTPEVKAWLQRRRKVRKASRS
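System – N-terminal GST-fused human GASC-1 (KDM4C) fragment, residues 2-372 · Input – enzyme final amount 10 nM · Technique – LANCE TR-FRET, Eu antibody, ULight-streptavidin, EDTA, ex 340 nm, em 618/671 nm · Medium – HEPES buffer, pH 7.5, plus ascorbate · Incubation – enzyme reaction 30 min, then detection 60 min, both room temperature · Reagent – H3K9me3 peptide with Fe(II)/2OG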
T cruzi growth-1 = T. cruzi proliferation inhibition; T. cruzi beta-gal in NIH3T3, GalScreen luminescence, 90 h; inhibition, % at 8.34 µM; actives 5.9% (n = 77,000);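 active means mean inhibition above about 93%, with at least 55% of replicates each passing it, limit read from the data, passing the limit was not always enough; inconclusive means only one of those two conditions holds; inactive means neither condition holds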
IDH1 mut inh = blocks human IDH1 R132H reductase activity; inhibition, % at 10 µM; actives 0.18% (n = 70,000); AID 624101; diaphorase/resazurin fluorescence, 60 min; O75874; in the data active means inhibition above about 34%; inconclusive means no clear call, values can overlap the other calls; inactive means below about 11%;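 further: 0% = DMSO and 100% = no enzyme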
T cruzi growth-2 = Trypanosoma cruzi proliferation inhibition; T. cruzi beta-gal in NIH3T3, GalScreen luminescence, 90 h; inhibition, % at 8.35 µM; shares compounds with T cruzi growth-1; actives 72% (n = 5,600);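 active means mean replicate inhibition above about 95% and at least 55% of replicates individually reaching it, limit read from the data; inconclusive means only one of the two criteria is met; inactive means neither criterion is met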
T cruzi growth-3 = blocks T. cruzi growth in NIH3T3 host cells; shares compounds with T cruzi growth-1; T. cruzi beta-gal in NIH3T3, GalScreen luminescence, 90 h; inhibition, % at 2.09 µM; actives 21% (n = 5,600); AID 651740;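 active means mean inhibition above about 95%, with at least 55% of replicates also reaching it, limit read from the data; inconclusive means meets just one of the two conditions; inactive means meets neither condition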;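 further: plate controls were neutral control median for no effect and positive control median for full effect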
NIH3T3 tox = kills mouse NIH/3T3 fibroblasts; cytotoxicity (signal decrease), % at 8.35 µM; actives 14% (n = 5,600); NIH/3T3 viability, CellTiter-Glo ATP luminescence, 90 h; AID 651742; shares compounds with T cruzi growth-1;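 active means mean signal decrease across replicates above about 35% based on untreated-well scatter, with enough replicates individually passing, limit read from the data; inconclusive means no rule stated though some were filed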;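 further: 0% = median of neutral control wells and 100% = median of positive control wells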
NIH3T3 tox 2 = cytotoxicity in mouse NIH/3T3 fibroblasts. inhibition, % at 24.9 µM. actives 56% (n = 5,600). shares compounds with T cruzi growth-1. NIH/3T3 viability, CellTiter-Glo ATP luminescence, 90 h. AID 651744;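 active means mean loss of cell viability signal at or above a set limit, and enough replicates individually reaching it; inconclusive means meets only the mean limit or only the replicate share; inactive means meets neither condition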;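 further: 0% = median of neutral control wells and 100% = median of positive control wells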
* marks the source's active call; other numbers are inactive results.

What do the screens show for `CCc1cnc(N2[C@@H](C#N)[C@H](c3ccc(-c4cccc(F)c4)cc3)[C@@H]2CO)s1`?
KDM4C inh: -1.8; T cruzi growth-1: 82.5

Results for COc1ccccc1-c1ccc([C@H]2[C@@H](C#N)N(C(=O)C3CC3)[C@@H]2CO)cc1 ?
KDM4C inh: -2.0; T cruzi growth-1: 102.7*; T cruzi growth-2: 109.8*; T cruzi growth-3: 45.0; NIH3T3 tox: 3.2; NIH3T3 tox 2: 34.8*

How did COc1cccc(-c2ccc([C@H]3[C@@H](CO)N4CCCCN(C(=O)NC(C)C)C[C@H]34)cc2)c1 do in these assays?
KDM4C inh: -0.2; T cruzi growth-1: 116.7*; T cruzi growth-2: 107.6*; T cruzi growth-3: 68.9; NIH3T3 tox: -6.3; NIH3T3 tox 2: 60.5*

How did O=C(C[C@@H]1CC[C@H]2[C@@H](COC[C@@H](O)CN2Cc2cc(F)ccc2F)O1)N[C@@H]1CCN(Cc2ccccc2)C1 do in these assays?
KDM4C inh: 3.1; T cruzi growth-1: 94.7

What do the screens show for `CN(C)C(=O)c1cccc(-c2ccc3c(c2)[C@@H]2[C@@H](CCN2C(=O)c2ccccc2F)[C@@H](CO)N3)c1`?
KDM4C inh: 1.0; T cruzi growth-1: 105.9*; T cruzi growth-2: 100.4*; T cruzi growth-3: 68.0; NIH3T3 tox: 11.5; NIH3T3 tox 2: 16.2

How did Cn1cnc(S(=O)(=O)N2CCCCN3[C@H](C2)[C@H](c2ccc(-c4ccccc4)cc2)[C@@H]3CO)c1 do in these assays?
KDM4C inh: -1.0; T cruzi growth-1: 103.5*; T cruzi growth-2: 6.0; T cruzi growth-3: 10.9; NIH3T3 tox: -12.4; NIH3T3 tox 2: -16.0

How did O=C(O)c1cccc(NS(=O)(=O)c2cccc(C(=O)Nc3ccc(F)cc3)c2)c1 do in these assays?
IDH1 mut inh: 0.2

Results for CCS(=O)(=O)N1CCCCN2[C@H](CO)[C@H](c3ccc(C#Cc4ccccc4OC)cc3)[C@@H]2C1 ?
KDM4C inh: -5.5; T cruzi growth-1: 112.0*; T cruzi growth-2: 105.9*; T cruzi growth-3: 73.8; NIH3T3 tox: 42.0*; NIH3T3 tox 2: 51.2*

What do the screens show for `Cc1ccccc1-c1ccc([C@H]2[C@H]3CN(C(=O)Nc4ccc(F)cc4)CCCCN3[C@H]2CO)cc1`?
KDM4C inh: -0.4; T cruzi growth-1: 100.7*; T cruzi growth-2: 111.2*; T cruzi growth-3: 56.4; NIH3T3 tox: 25.1; NIH3T3 tox 2: 75.6*

Results for COc1ccc(OC)c(NC(=O)CSc2nc(C)cc(=O)[nH]2)c1 ?
IDH1 mut inh: -0.1

How did COc1ccc(S(=O)(=O)N(C)C[C@@H]2Oc3cc(C#CC4CC4)ccc3S(=O)(=O)N([C@@H](C)CO)C[C@H]2C)cc1 do in these assays?
KDM4C inh: 1.3; T cruzi growth-1: 112.0*; IDH1 mut inh: -2.3; T cruzi growth-2: 102.2*; T cruzi growth-3: 77.5; NIH3T3 tox: 53.2*; NIH3T3 tox 2: 40.2*

How did C[C@H](CO)N1C[C@H](C)[C@H](CN(C)C(=O)Cc2ccccc2)OCCCC[C@H](C)Oc2ccc(NC(=O)Nc3ccc(F)cc3)cc2C1=O do in these assays?
KDM4C inh: -1.4; T cruzi growth-1: 39.6; IDH1 mut inh: -1.1

How did Cc1ccc(S(=O)(=O)Nc2ccc3c(c2)C(=O)N([C@@H](C)CO)C[C@H](C)[C@H](CN(C)S(=O)(=O)c2ccc(C)cc2)OCCCC[C@@H](C)O3)cc1 do in these assays?
KDM4C inh: -0.5; T cruzi growth-1: 91.8; IDH1 mut inh: -1.0

How did CC(C)(C#N)NC(=O)C1Cc2ccccc2CN1S(=O)(=O)c1ccc(F)cc1 (centres undefined) do in these assays?
IDH1 mut inh: 0.0

How did COc1ccc(CN(C)C[C@H]2OCCCC[C@@H](C)Oc3ccc(NS(=O)(=O)c4ccc(Cl)cc4)cc3C(=O)N([C@@H](C)CO)C[C@H]2C)cc1 do in these assays?
KDM4C inh: -0.6; T cruzi growth-1: inconclusive; IDH1 mut inh: 0.4; T cruzi growth-2: 81.8; T cruzi growth-3: 68.0; NIH3T3 tox: 37.8*; NIH3T3 tox 2: 106.0*

How did COc1ccc(NC(=O)N(C)C[C@@H]2OCCCC[C@H](C)Oc3ccc(NC(=O)Nc4ccc(C(F)(F)F)cc4)cc3C(=O)N([C@@H](C)CO)C[C@H]2C)cc1 do in these assays?
KDM4C inh: -1.5; T cruzi growth-1: 97.3*; IDH1 mut inh: 0.1; T cruzi growth-2: 110.8*; T cruzi growth-3: inconclusive; NIH3T3 tox: -20.8; NIH3T3 tox 2: inconclusive

Results for COc1ccc(S(=O)(=O)N(C)C[C@@H]2Oc3cc(C4=CCCC4)ccc3S(=O)(=O)N([C@H](C)CO)C[C@H]2C)cc1 ?
KDM4C inh: -0.5; T cruzi growth-1: 23.8; IDH1 mut inh: 2.8

What do the screens show for `Cc1cc(C)cc(NC(=O)COc2ccc(N3CC(C(N)=O)CC3=O)cc2)c1` (centres undefined)?
IDH1 mut inh: 1.1

What do the screens show for `CO[C@@H]1CN(C)C(=O)c2cc(NC(=O)Nc3cc(F)ccc3F)ccc2OC[C@H](C)NC[C@@H]1C`?
KDM4C inh: 0.2; T cruzi growth-1: 35.0; IDH1 mut inh: 0.2

Results for C[C@H]1CN([C@@H](C)CO)C(=O)c2cc(NC(=O)NC3CCCCC3)ccc2O[C@@H]1CN(C)Cc1ccccc1 ?
KDM4C inh: 2.1; T cruzi growth-1: 3.4; IDH1 mut inh: 0.4

Results for Cc1cc(C(=O)Nc2cccc3c2O[C@@H](CN(C)Cc2ccc(C(=O)O)cc2)[C@@H](C)CN([C@H](C)CO)C3=O)n(C)n1 ?
KDM4C inh: 0.0; IDH1 mut inh: 1.1

Results for C[C@@H]1CN([C@@H](C)CO)C(=O)c2cc(NC(=O)Nc3ccc(F)cc3)ccc2O[C@@H](C)CCCCO[C@H]1CN(C)CC1CCCCC1 ?
KDM4C inh: -1.3; T cruzi growth-1: 114.9*; IDH1 mut inh: 4.3; T cruzi growth-2: 92.3; T cruzi growth-3: 78.3; NIH3T3 tox: 8.7; NIH3T3 tox 2: 104.0*

What do the screens show for `Cc1ccccc1S(=O)(=O)N1CCCCN2[C@H](CO)[C@@H](c3ccc(-c4cncnc4)cc3)[C@H]2C1`?
KDM4C inh: -1.1; T cruzi growth-1: 72.6

What do the screens show for `C[C@@H]1CN([C@H](C)CO)S(=O)(=O)c2ccc(C#CCN(C)C)cc2O[C@H]1CN(C)S(=O)(=O)c1cccc(F)c1`?
KDM4C inh: 2.0; IDH1 mut inh: 3.3

Results for COC(=O)c1ccccc1NC(=O)COc1ccc([N+](=O)[O-])c(C)c1 ?
IDH1 mut inh: 0.9

What do the screens show for `Cc1ccccc1-n1c(SCC(N)=O)nc2ccccc2c1=O`?
IDH1 mut inh: -0.5

What do the screens show for `CS(=O)(=O)N(CC(=O)Nc1ccc(Oc2ccccc2)cc1)c1cc(Cl)c(Cl)cc1Cl`?
IDH1 mut inh: -0.1
